Compound activity as filed in PubChem.
PP1 inh – PP1-alpha phosphatase inhibitors, primary screen, counter-screen for PP5 inhibitor project, biochemical, fluorescence, OMFP substrate, single point | AID 2235, 2010 | 320,000 compounds, 0.9% hits | inhibition, % at 6.7 µM | Serine/threonine-protein phosphatase PP1-alpha catalytic subunit (Homo sapiens), P62136 | purified PP1alpha;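 active = inhibition above the mean inhibition of all tested compounds plus 3 SD, computed separately for each screening campaign, cut at about 15% in these data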
Target sequence (P62136 whole entry, looked up): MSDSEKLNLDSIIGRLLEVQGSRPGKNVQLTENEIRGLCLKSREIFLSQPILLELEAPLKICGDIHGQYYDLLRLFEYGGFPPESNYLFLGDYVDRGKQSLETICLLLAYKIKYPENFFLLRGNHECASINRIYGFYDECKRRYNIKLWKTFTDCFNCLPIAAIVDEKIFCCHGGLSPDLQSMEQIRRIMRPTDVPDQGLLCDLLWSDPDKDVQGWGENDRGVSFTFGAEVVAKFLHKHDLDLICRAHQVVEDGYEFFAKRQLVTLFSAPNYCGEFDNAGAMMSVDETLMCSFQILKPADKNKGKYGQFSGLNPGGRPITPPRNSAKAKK
HIF activator – HIF pathway transcriptional activators, primary screen, cell-based, U2OS HRE-luciferase, luminescence. U2OS HRE-luciferase reporter; normalized: DMSO 0%, desferrioxamine 100%. activation, % at 7.5 µM (by protocol). 300,000 compounds, 0.32% hits. AID 1910, 2009;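 active = mean activation of at least 10% of the iron chelator positive control signal, with at least half of replicates also reaching 10%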
PP5 inh – PP5 phosphatase inhibitors, primary screen, biochemical, fluorescence | Serine/threonine-protein phosphatase 5 (Homo sapiens), P53041 | purified PP5c, OMFP substrate fluorescence | inhibition, % at 6.7 µM | 320,000 compounds, 0.18% hits;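 active = inhibition above the campaign's mean inhibition across all tested compounds plus 3 SD, cut at about 9.5% in these data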;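 note: 0% = DMSO only and 100% = 100 µM cantharidin control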
HCV NS3 hel inh – inhibitors of HCV NS3 helicase, primary screen, biochemical, Cy5 molecular beacon fluorescence | Hepatitis C virus NS3 helicase | NS3 helicase DNA unwinding | inhibition, % at 10.9 µM | 290,000 compounds, 0.56% hits;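 active = inhibition above the mean of all tested compounds plus 3 SD, set per campaign, cut at about 35% in these data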;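 note: 0% = DMSO wells and 100% = thioflavine S control wells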
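Test system: hepatitis C virus NS3 helicase domain fragment enzyme. Also added: annealed dual-labelled DNA beacon duplex, ATP-started. Timing: 60 min unwinding reaction at 25 °C after ATP addition. Technique: Cy5 fluorescence. Measure: % inhibition of unwinding.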
DNA FID counter – compounds displacing fluorescent DNA intercalator, primary screen, artefact control for HCV NS3 helicase inhibitor project, biochemical, FID fluorescence; DNA fluorescent intercalator displacement; inhibition, % at 7.9 µM; 290,000 compounds, 0.17% hits; in the data active = inhibition above about 37%;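 note: 0% = vehicle and 100% = reference compound; higher means more ethidium bromide displaced from hairpin DNA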
* = called active by the depositor; nt = no result shown; ! = a repeat was not active. Sampled rows, rich in hits. Any-hit rate of the full collection: about 1.9%.

SMILES | PP1 inh | HIF activator | PP5 inh | HCV NS3 hel inh | DNA FID counter
COCCNC(=O)c1cc(-c2cccs2)on1 | -4 | 30* | 1 | 5 | 0
CCOC(=O)c1cnn(-c2ccc([N+](=O)[O-])cc2)c1N | 0 | 1 | -2 | -7 | -8
Cc1cccc2sc(NNC(=O)c3ccc(S(=O)(=O)N4CCCC(C)C4)cc3)nc12 (stereo not given) | 10 | 0 | 5 | 3 | -13
CNc1nc(-c2ccccn2)nnc1-c1ccccc1 | 2 | 14* | 1 | -9 | 2
CCn1cc(C(=O)NCCc2ccccc2)c(=O)c2cc(S(=O)(=O)N3CCCC3)ccc21 | 2 | -1 | 4 | -17 | -6
O=C(O)c1cccc(N2C(=O)c3ccc(C(=O)c4cccc([N+](=O)[O-])c4)cc3C2=O)c1 | -6 | 0 | 1 | 11 | -4
COc1ccc(CCNC(=O)c2nnn(CC(=O)Nc3c(C)cc(C)cc3C)c2N)cc1OC | 6 | 107* | -7 | -2 | -34
Oc1ccc(N=Nc2ccccc2)o1 | -2 | 0 | 0 | 0 | -6
CCc1ccccc1NC(=S)N(CCCN(C)C)Cc1cc2cc3c(cc2[nH]c1=O)OCO3 | -4 | 0 | 0 | -14 | 43*
CCn1c(SCC(=O)NCc2ccco2)nc2ccccc2c1=O | -2 | 0 | 0 | 7 | -2
Cc1ccc2nc(-c3ccccc3NC(=O)CCC(=O)O)c(=O)[nH]c2c1 | nt | 24* | nt | 21 | -7
Cc1ccc(C)c(N2CCN(CCCNC(=O)Cn3cccc3C(=O)c3ccccc3C)CC2)c1 | -2 | -1 | 4 | -34 | 38*
CCCCCCN(C(=O)CCCCCN1C(=O)NC(c2ccc(-c3ccccc3)cc2)C(C(=O)OCc2ccccc2)=C1C)C(C(=O)NCCCC)c1ccccc1 (stereo not given) | nt | -1 | nt | nt | nt
CC(C)OC(=O)C1C2C=CC3(CN(Cc4cccs4)C(=O)C13)O2 (stereo not given) | -2 | 0 | 1 | 0 | 0
COc1ccc(OC)c(N2Cc3cc(C)c(C)cc3C2)c1 | 17* | 0 | 2 | 13 | -11
COc1ccc(Cn2c(-c3ccc(Br)cc3)c[n+]3ccccc23)cc1 | -5 | 1 | 1 | -12 | 8
c1ccc(-n2nnnc2Sc2ncnc3sc4c(c23)CCCC4)cc1 | -2 | 0 | 0 | -4 | 1
COc1ccc(NC(=S)N2CCN(C(=O)c3ccccc3)CC2)cc1 | 4 | 58* | 2 | -12 | -3
Cc1cccc(/C=N/NC(=O)c2ccc(NC(=O)c3ccc(F)cc3)cc2)n1 | 1 | 2 | -3 | -16 | -14
CCOc1ccccc1N1CCN(c2nc3ccccc3nc2C(C#N)C(=O)OC)CC1 (stereo not given) | 0 | 0 | 3 | -1 | 0
COc1ccc2c(c1)-c1nc(NC(=O)c3ccco3)sc1CC2 | 0 | 9.9* | 3 | -11 | -4
CNc1ccccc1C(C)(C)c1cn(-c2ccc([N+](=O)[O-])cc2)nn1 | 1 | -2 | 2 | -8 | -26
O=C(N/N=C/c1cc(Cl)cc(Cl)c1O)c1ccncc1 | 7 | 29* | 4 | 7 | 0
Nc1[nH]n2c(=O)c3c(nc2c1N=Nc1ccc(Cl)cc1)CCCC3 | 5 | 1 | -4 | -1 | -2
CC(C)N1CCc2c(sc(NC(=O)c3ccc(S(=O)(=O)N4CCc5ccccc54)cc3)c2C(N)=O)C1 | 17* | 0 | 4 | -85 | 10
SMILES | PP1 inh | HIF activator | PP5 inh | HCV NS3 hel inh | DNA FID counter
O=C1CC(c2ccco2)Cc2nc(N3CCc4ccccc4C3)ncc21 (stereo not given) | 17* | 0 | -7 | 23 | -21
COc1ccc(CNC(=O)C2CCC(CNC(=O)[C@@H]3Cc4ccccc4CN3)CC2)cc1 (stereo not given in full) | 7 | 0 | 4 | -5 | 5
CCc1ccc([C@@H]2C[C@H]3CN(Cc4ccccc4OC)C(=O)[C@]34CCCN24)cc1 | -3 | 0 | 1 | 18 | -2
COc1cc(C2C(C(=O)c3ccco3)=C(O)C(=O)N2CCc2ccccc2)ccc1O (stereo not given) | 15* | 0 | 2 | 9 | -30
CN(C)C(=O)CSc1nc2ccccc2n1Cc1ccccc1 | -2 | 367* | -1 | -5 | -13
CCOc1ccccc1CN1CCCC(C(=O)Nc2cccc(-n3cccn3)c2)C1 (stereo not given) | -1 | 0 | 3 | -67 | 39*
CCN(CCCCCN(C)C)Cc1cc2ccccc2o1 | -3 | 684* | 0 | -12 | 10
CC(=O)NC(c1ccc(C(C)C)cc1)c1ccc2cccnc2c1O (stereo not given) | 13 | 163* | 6 | 25 | -33
Cn1c2ccccc2c2cc(/C=N/NC(=O)c3ccc(O)cc3O)ccc21 | -4 | 0 | 4 | 15 | 10
Cc1onc(-c2ccccc2)c1C(=O)N/N=C/c1cccc(O)c1 | -2 | -1 | 1 | 13 | -1
NS(=O)(=O)c1ccc(NCc2c(F)cccc2Cl)cc1 | nt | 0 | nt | 4 | -5
Cc1ccccc1OCc1n(CC(=O)OC2CC(C)CCC2C(C)C)c2ccccc2[n+]1C (stereo not given) | 10 | -1 | 2 | -40 | 38*!
CN(C)S(=O)(=O)N1CCN(C(=O)c2cccs2)CC1 | -6 | 0 | -1 | 3 | -3
O=C(N/N=C/c1cc(Br)cc(Br)c1O)c1cccc(N2CCCC2=O)c1 | 4 | 9.6* | 1 | 2 | -6
O=C(NCc1ccc(F)cc1)C1CCN(c2cnccn2)CC1 | -3 | 0 | 1 | 3 | 3
